For assay [1], the system named is Jurkat. Description: Ratio of inhibitory activity against amsacrine resistant jurkat cells to inhibitory activity against wild type human jurkat cells. The class given is functional. In a few lines: (§1)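 Wild-type Jurkat (JLC) and its amsacrine-resistant (JLA) or doxorubicin-resistant (JLD) sublines each seeded at 3.75 × 10^3 cells/well, 4 days with drug, sulforhodamine read-out. IC50 (nM) for 50% of control cell number; ratio = resistant-line IC50 divided by JLC IC50. Duplicate assays, CV ca. 25%.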

The subject of assay [2] is SK-OV-3. The assay can be described thus: inhibitory activity against ovarian carcinoma SKOV3 cell line. The class given is functional. As to conditions: Homo sapiens. In a few lines:
(§2)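 Tested in the NCI human cell line panel. GI50 = drug concentration (nM) giving growth inhibition to 50% of controls; values below 10 nM were taken as 10 nM in calculations.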

Assay [3] relates to CAKI-1. Description: inhibitory activity against renal tumor […] cell line. The class given is functional. The settings on record: Homo sapiens. In a few lines: as §2
Assay [4] has as its system MCF7. Description: inhibitory activity against multi drug resistant MCF cell line. The class given is functional. As to conditions: Homo sapiens, in the assay text read “MCF7 cell line” for “multi drug resistant MCF cell line”. In a few lines: as §2
The subject of assay [5] is HT-29. Description: inhibitory activity against colon HT-29 cell line. The settings on record: Homo sapiens. The class given is functional. In outline: as §2
The subject of assay [6] is HCT-116. Description: inhibitory activity against colon HCT116 cell line. The format is functional. As to conditions: Homo sapiens. In a few lines: as §2
Assay [7] relates to Jurkat. The assay can be described thus: Concentration required to inhibit 50% growth of human Jurkat cells. The format is functional, cell-based. In a few lines: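 Jurkat leukemia (JLC) cells seeded at 3.75 × 10^3 cells/well and exposed to drug for 4 days; growth measured by sulforhodamine assay. IC50 = drug concentration (nM) reducing cell number to 50% of control cultures. Independent assays in duplicate, coefficients of variation ca. 25%.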

Assay [8] relates to Lewis lung carcinoma cell line. The assay can be described thus: Inhibitory activity of tested against Murine Lewis lung carcinoma. The format is functional, cell-based. The settings on record: Mus musculus. In outline:
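Lewis lung carcinoma (LLTC) cells at 10^3 cells/well, 4-day continuous drug exposure, growth read by sulforhodamine assay. IC50 (nM) = concentration giving 50% of control cell number. Duplicate independent assays, CV ca. 25%.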

In assay [9] the test system is P388. The assay can be described thus: Inhibitory activity against Murine […]. The class given is functional, cell-based. The settings on record: Mus musculus. In a few lines:
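Murine P388 leukemia cells seeded at 4.5 × 10^3 cells/well, cultured 3 days with drug; growth measured by [3H]TdR uptake. IC50 = drug concentration (nM) reducing cell number to 50% of controls. Independent assays in duplicate, CV ca. 25%.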

In assay [10] the test system is Jurkat. The assay can be described thus: Ratio of inhibitory activity against doxorubicin resistant jurkat cells to inhibitory activity against wild type human jurkat cells. The format is functional. In a few lines: as §1
Assay [11] concerns NCI/ADR-RES. Description: inhibitory activity against multi drug resistant NCI/ADR cell line. The class given is functional. As to conditions: Homo sapiens. In outline:
as §2

Usually GI50 stands for the concentration giving 50% growth inhibition. Lower therefore signals more potent growth inhibition. The term IC50 denotes the midpoint of a concentration-inhibition curve. Read a low IC50 as inhibition by little substance. Consider `Cc1cccc2cc3cccc(C(=O)NCCCN(C)CCCNC(=O)c4cccc5cc6cccc(C)c6nc45)c3nc12`, for which the Ratio is reported as 0.4 in assay [1] and 0.7 in assay [10]. The GI50 was 87 nM in assay [2]; < 10 nM in assay [3]; < 10 nM in [4]; < 10 nM in [5]; < 10 nM in assay [6]; 116 nM in [11]. The IC50 in [7] is 11 nM; in [8] it was 1.8 nM; in assay [9] it was 23 nM.

For `CN(CCCNC(=O)c1cccc2cc3ccc(Cl)cc3nc12)CCCNC(=O)c1cccc2cc3ccc(Cl)cc3nc12`, the Ratio came to 0.5 in assay [1] and 0.9 in assay [10]. In addition, the GI50 in assay [2] is 11000 nM; in assay [3] it was < 10 nM; in [4], 13 nM; in assay [5], < 10 nM; in assay [6], < 10 nM; in assay [11], 274 nM. In addition, the IC50 was 51 nM in assay [7], 13 nM in [8] and 66 nM in assay [9].

Regarding `CN(CCCNC(=O)c1cccc2cc3cccc(Cl)c3nc12)CCCNC(=O)c1cccc2cc3cccc(Cl)c3nc12`, the Ratio in [1] amounted to 0.55; in assay [10] it was 1. Moreover, the GI50 was found to be 12000 nM in [2]; 95.9 nM in assay [3]; 167 nM in assay [4]; 31 nM in assay [5]; 14 nM in assay [6]; 1200 nM in assay [11]. Moreover, the IC50 in assay [7] was determined as 33 nM; in assay [8] it was 8 nM; in [9] it was 46 nM.

Regarding `Cc1ccc2cc3cccc(C(=O)NCCCN(C)CCCNC(=O)c4cccc5cc6ccc(C)cc6nc45)c3nc2c1`, the Ratio in assay [1] turned out to be 0.7; in [10], 0.9. The GI50 in [2] is 3040 nM; in assay [3], 669 nM; in assay [4] it was 530 nM; in [5], 62 nM; in [6] it was 130 nM; in assay [11] it was 407 nM. Besides, the IC50 in assay [7] was found to be 177 nM; in [8], 56 nM; in assay [9], 345 nM.

Take `Cc1cccc2nc3c(C(=O)NCCCN(C)CCCNC(=O)c4cccc5cc6c(C)cccc6nc45)cccc3cc12`: the results for the Ratio in [1] and in [10] were 0.7 and 1, respectively. In addition, the GI50 in assay [2] turned out to be 594 nM; in assay [3], 58 nM; in assay [4], 174 nM; in [5], 60 nM; in assay [6], 13 nM; in [11], 1040 nM. For the same compound, the IC50 in [7] amounted to 71 nM; in [8] it was 16 nM; in assay [9] it was 180 nM.

Turning to `CN(CCCNC(=O)c1cccc2cc3cccc(-c4ccccc4)c3nc12)CCCNC(=O)c1cccc2cc3cccc(-c4ccccc4)c3nc12`, the Ratio came to 0.5 in assay [1] and 0.8 in [10]. Besides, the GI50 in assay [2] was determined as 12000 nM; in assay [3], 12000 nM; in assay [4] it was 1020 nM; in assay [5], 1620 nM; in assay [6], 5060 nM; in [11] it was 1790 nM. Moreover, the IC50 in assay [7] was 2540 nM; in assay [8] it was 1080 nM; in assay [9], 1230 nM.

`CN(CCCNC(=O)c1cccc2cc3cccc(F)c3nc12)CCCNC(=O)c1cccc2cc3cccc(F)c3nc12`: the figures for the Ratio in [1] and in assay [10] were 0.6 and 0.9, respectively. Besides, the GI50 is 845 nM in assay [2]; 34 nM in assay [3]; < 10 nM in assay [4]; < 10 nM in assay [5]; < 10 nM in assay [6]; 93 nM in assay [11]. Moreover, the IC50 worked out at 49 nM in assay [7], 35 nM in [8] and 16 nM in [9].

Regarding `CN(CCCNC(=O)c1cccc2cc3cccc(C(F)(F)F)c3nc12)CCCNC(=O)c1cccc2cc3cccc(C(F)(F)F)c3nc12`, the Ratio is given as 0.85 in assay [1] and 1.1 in assay [10]. The GI50 in assay [2] came to 1260 nM; in assay [3], 600 nM; in assay [4], 79 nM; in assay [5], 33 nM; in assay [6], 32 nM; in [11], 1290 nM. Also, the results for the IC50 in assay [7], in assay [8] and in assay [9] were 115 nM, 39 nM and 240 nM, respectively.

Turning to `COc1cccc2cc3cccc(C(=O)NCCCN(C)CCCNC(=O)c4cccc5cc6cccc(OC)c6nc45)c3nc12`, the results for the Ratio in [1] and in assay [10] were 0.5 and 0.8, respectively. Moreover, the GI50 in assay [2] was 12000 nM; in [3], 1490 nM; in assay [4], 394 nM; in assay [5], 103 nM; in assay [6] it was 330 nM; in assay [11], 1390 nM. Also, the IC50 was 345 nM in assay [7], 170 nM in [8] and 430 nM in [9].

`CCc1cccc2cc3cccc(C(=O)NCCCN(C)CCCNC(=O)c4cccc5cc6cccc(CC)c6nc45)c3nc12`: the Ratio is given as 0.7 in assay [1] and 0.9 in [10]. Besides, the GI50 stood at 10000 nM in assay [2]; 104 nM in assay [3]; 265 nM in assay [4]; 1390 nM in assay [5]; 221 nM in assay [6]; 1340 nM in [11]. Further, the IC50 was found to be 113 nM in [7], 27 nM in [8] and 170 nM in assay [9].

On to `CN(CCCNC(=O)c1cccc2cc3ccc(N(C)C)cc3nc12)CCCNC(=O)c1cccc2cc3ccc(N(C)C)cc3nc12`, for which the Ratio is listed as 0.3 in [1] and 0.6 in [10]. In addition, the IC50 stood at 225 nM in assay [7], 320 nM in assay [8] and 760 nM in assay [9].

With `CN(CCCNC(=O)c1cccc2cc3cc(C(C)(C)C)ccc3nc12)CCCNC(=O)c1cccc2cc3cc(C(C)(C)C)ccc3nc12`, the Ratio in assay [1] and in assay [10] was 1.1 each time. Besides, the IC50 was 1070 nM in assay [7], 1400 nM in [8] and 1760 nM in [9].

With `CN(CCCNC(=O)c1cccc2cc3ccc(C(F)(F)F)cc3nc12)CCCNC(=O)c1cccc2cc3ccc(C(F)(F)F)cc3nc12`, the Ratio in assay [1] is 0.6; in assay [10] it was 1.1. The IC50 in assay [7] worked out at 355 nM; in assay [8], 160 nM; in [9], 9600 nM.

Consider `Cc1ccc(C(=O)NCCCN(C)CCCNC(=O)c2ccc(C)c3cc4cccc(C)c4nc23)c2nc3c(C)cccc3cc12`, for which the values for the Ratio in assay [1] and in assay [10] were 0.3 and 0.7, respectively. For the same compound, the figures for the IC50 in assay [7], in [8] and in assay [9] were 3.9 nM, 1.4 nM and 21 nM, respectively.

Take `CCc1ccc2nc3c(C(=O)NCCCN(C)CCCNC(=O)c4cccc5cc6cc(CC)ccc6nc45)cccc3cc2c1`: the figures for the Ratio in [1] and in assay [10] were 0.9 and 1.4, respectively. In addition, the IC50 amounted to 1640 nM in assay [7], 770 nM in [8] and 1080 nM in assay [9].

As for `CN(CCCNC(=O)c1cccc2cc3cccc(N(C)C)c3nc12)CCCNC(=O)c1cccc2cc3cccc(N(C)C)c3nc12`, the Ratio came out at 0.7 in [1] and 0.9 in [10]. Besides, the IC50 in assay [7] is 180 nM; in assay [8], 670 nM; in assay [9], 2130 nM.

On to `COc1ccc2nc3c(C(=O)NCCCN(C)CCCNC(=O)c4cccc5cc6cc(OC)ccc6nc45)cccc3cc2c1`, for which the Ratio in [1] is 0.7; in assay [10] it was 1.1. Moreover, the IC50 in assay [7] amounted to 147 nM; in [8] it was 20 nM; in assay [9] it was 132 nM.

Turning to `Cc1ccc(Cl)c2cc3cccc(C(=O)NCCCN(C)CCCNC(=O)c4cccc5cc6c(Cl)ccc(C)c6nc45)c3nc12`, the Ratio in assay [1] is reported as 0.5; in assay [10] it was 0.7. In addition, the IC50 stood at 20 nM in [7], 8.8 nM in assay [8] and 41 nM in assay [9].

Regarding `CN(CCCNC(=O)c1cccc2cc3ccc(F)cc3nc12)CCCNC(=O)c1cccc2cc3ccc(F)cc3nc12`, the Ratio in assay [1] worked out at 0.6; in assay [10] it was 0.9. Besides, the IC50 in [7] is 52 nM; in [8], 20 nM; in [9] it was 24 nM.

Turning to `COc1ccc2cc3cccc(C(=O)NCCCN(C)CCCNC(=O)c4cccc5cc6ccc(OC)cc6nc45)c3nc2c1`, the Ratio is given as 0.5 in assay [1] and 0.8 in [10]. Further, the IC50 in assay [7] is 51 nM; in assay [8], 20 nM; in [9], 76 nM.

As to `CN(CCCNC(=O)c1cccc2cc3cc(-c4ccccc4)ccc3nc12)CCCNC(=O)c1cccc2cc3cc(-c4ccccc4)ccc3nc12`, the Ratio in assay [1] amounted to 1; in [10], 1.1. Further, the IC50 came to 1020 nM in [7], 610 nM in assay [8] and 710 nM in [9].

The record behind these values is ChEMBL document CHEMBL1132256, “Structure-activity relationships for substituted bis(acridine-4-carboxamides): a new class of anticancer agents” (J Med Chem, 1999).
